Compound activity as filed in PubChem.
SR-BI DiI inh: inhibitors of SR-BI mediated HDL lipid uptake, primary screen, ldlA[mSR-BI] cells, fluorescence, single point. Scavenger receptor class B member 1 (Mus musculus), Q61009. ldlA[mSR-BI] CHO cells, DiI-HDL uptake fluorescence, 3 h. inhibition, % at 12.5 µM. 320,000 compounds, 0.96% hits. AID 488896, 2010;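 active means mean replicate inhibition of at least 70% and a set share of replicates each scoring 70 or more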;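 further: 0% = median of neutral control wells and 100% = median of positive control wells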
Target sequence (Q61009 whole entry, looked up): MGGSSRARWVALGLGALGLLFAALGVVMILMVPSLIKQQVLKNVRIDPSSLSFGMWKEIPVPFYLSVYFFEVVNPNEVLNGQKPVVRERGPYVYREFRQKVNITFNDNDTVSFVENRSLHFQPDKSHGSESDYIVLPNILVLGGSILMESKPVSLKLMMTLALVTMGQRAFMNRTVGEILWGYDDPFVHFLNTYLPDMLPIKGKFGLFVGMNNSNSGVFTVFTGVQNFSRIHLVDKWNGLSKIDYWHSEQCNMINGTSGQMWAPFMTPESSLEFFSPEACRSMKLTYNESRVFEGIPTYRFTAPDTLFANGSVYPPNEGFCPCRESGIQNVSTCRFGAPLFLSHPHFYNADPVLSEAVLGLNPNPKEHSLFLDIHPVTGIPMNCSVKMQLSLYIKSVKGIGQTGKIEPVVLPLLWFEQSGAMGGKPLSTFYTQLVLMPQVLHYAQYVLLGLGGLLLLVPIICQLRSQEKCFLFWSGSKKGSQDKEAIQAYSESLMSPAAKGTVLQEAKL
miR-122 sensor: miR-122 Renilla sensor signal increase in Huh7, primary screen, miR-122 inhibitor project, cell-based, single point, plate reader. Huh7 miR-122 Renilla luciferase sensor, 48 h; neutral wells = 0, positive control = 100. activation (reporter increase), % at 12.5 µM. 340,000 compounds, 0.3% hits;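 active means mean replicate activation score at least 90 and every replicate individually at or above 90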;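 further: higher luciferase means less miR-122 activity so hits act as miR-122 inhibitors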
CAL PDZ FP-1: untagged CAL PDZ binding inhibitors, primary screen, biochemical, fluorescence polarization, HTS; inhibition, % at 24.9 µM; Golgi-associated PDZ and coiled-coil motif-containing protein (Homo sapiens), Q9HD26; 300,000 compounds, 0.92% hits; purified CAL PDZ, TMR-peptide fluorescence polarization, 1 h;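 active means mean inhibition of at least 30% with at least half of replicates also reaching 30%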;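 further: 0% = DMSO neutral control and 100% = excess unlabeled competitor peptide PRC23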
ARNT TACC3 PPI: disruptors of ARNT/TACC3 protein interaction, primary screen, biochemical, AlphaScreen, single concentration; AlphaScreen His-ARNT PAS-B/GST-TACC3 binding, luminescence; TACC3 fragment carries E629A point mutation; inhibition, % at 9.99 µM; Transforming acidic coiled-coil-containing protein 3 (Homo sapiens), Q9Y6A5; 390,000 compounds, 0.66% hits;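 active means mean inhibition of replicates at least 50% and at least half of replicates each reaching 50%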;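 further: 0% = complete ARNT plus TACC3 wells and 100% = ARNT alone without TACC3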
SR-BI uptake up: activators of SR-BI mediated DiI-HDL uptake, primary screen, ldlA[mSR-BI] CHO cells, DiI fluorescence; 3 h; 100 = double the neutral-control signal; activation, % at 12.5 µM; 320,000 compounds, 0.096% hits; AID 504775, 2011;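 active means mean replicate activation of at least 60% and every replicate at or above 60%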;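 further: 0% = median plate neutral-control signal and 100% = twice that signal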
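Material – SR-BI-overexpressing, LDLR-lacking CHO cells · Medium – BSA-supplemented, HEPES-buffered Ham's F12, pH 7.4 · Doses – single concentration · Times – compound with DiI-HDL co-incubation, 3 h at 37 °C · Measured by – bottom-read fluorescence, 550/595 nm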
CAL PDZ FP-2: CAL PDZ peptide-binding inhibitors, primary screen, biochemical, fluorescence polarization, Cer-tagged CAL PDZ, HTS. inhibition, % at 20 µM. AID 504414, 2011. purified CAL PDZ, TMR-peptide fluorescence polarization, 1 h. Golgi-associated PDZ and coiled-coil motif-containing protein (Homo sapiens), Q9HD26. 330,000 compounds, 0.02% hits;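 active means highest replicate inhibition of at least 40%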;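 further: plate controls were DMSO neutral control wells for no effect and unlabeled competitor peptide control wells for full effect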
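material = purified tagged CAL PDZ domain construct (CerCALP) | compound dosing = 20 µM, one dose | times = 1 h at RT | measured by = fluorescence polarization from S- and P-plane intensities, G-factor corrected | read-out = inhibition from polarization loss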
Numbers without * were called inactive; · = not tested or not shown; + = active, no number; [ ] = dose if it differs, or a comment. A selection: hits, their analogues and other compounds. The true share with any hit is near 2.1%.

SMILES | SR-BI DiI inh | miR-122 sensor | CAL PDZ FP-1 | ARNT TACC3 PPI | SR-BI uptake up | CAL PDZ FP-2
Cc1noc(C)c1COc1ccc(C(=O)N2CCN(S(=O)(=O)c3ccc(Cl)cc3)CC2)cc1 | 4 | · | 39* | -6 | -4 | -1
CC(C)NC(=O)Nc1ccc2c(c1)CC(=O)N([C@H](C)CO)C[C@H](C)[C@H](CN(C)Cc1ccc(C(=O)Nc3ccccc3N)cc1)O2 | · | 114*[16.7 µM] | · | · | · | ·
Cc1ccc(S(=O)(=O)Nc2cccc3c2O[C@H](CN(C)Cc2ccc(Oc4ccccc4)cc2)[C@H](C)CN([C@H](C)CO)C3=O)cc1 | · | 40[16.7 µM] | · | · | · | ·
O=C(NCc1ccccc1F)C1CCN(C(=O)c2sccc2-n2cccc2)CC1 | 69 | · | 5 | 0 | -69 | 0
C[C@@H]1CN([C@H](C)CO)C(=O)c2cc(NC(=O)NC3CCCCC3)ccc2O[C@@H](C)CCCCO[C@@H]1CN(C)S(=O)(=O)c1ccc(F)cc1 | · | -2[16.7 µM] | · | 14 | · | ·
COc1ccc(-c2cc3c(=O)n(CC(=O)NCc4ccc(F)cc4)ncn3n2)cc1 | 8 | 1 | 50* | -4 | -8 | -1
Cc1noc(C)c1S(=O)(=O)Nc1cccc2c1O[C@H](CN(C)C(=O)Nc1ccccc1)[C@H](C)CN([C@@H](C)CO)C2=O | · | -1[16.7 µM] | · | -3 | · | ·
O=C1CSCC(=O)N1Cc1ccc(Cl)c(Cl)c1 | -15 | -2 | 43* | -5 | 15 | ·
CS(=O)(=O)Nc1ccc2c(c1)[C@H]1C[C@@H](CC(=O)NCC3CC3)O[C@@H](CO)[C@H]1O2 | · | 4[16.7 µM] | · | 0 | · | ·
O=[N+]([O-])c1ccc(NN=Cc2cc(Br)ccc2O)nc1 | 135* | · | 4 | -4 | -135 | -1
CCc1ccc(NC2=CC(=O)CC(c3ccco3)C2)cc1 (stereo not drawn) | 21 | -2 | 50* | 2 | -21 | -1
CC1CCN(c2nnc(-c3ccccc3)c3ccccc23)CC1 | 84* | · | -4 | 9 | -84 | ·
O=C(Cn1cccc1C(=O)c1ccccc1)NCc1ccccc1Cl | 4 | 4 | + | 1 | -4 | 0
O=C(C[C@H]1C=C[C@H](NC(=O)Nc2cc(F)ccc2F)[C@H](CO)O1)NCc1ccccn1 | · | · | · | 1 | · | ·
COc1ccccc1-c1cnc2c(c1)C(=O)N([C@H](C)CO)C[C@H](C)[C@H](CN(C)Cc1ccncc1)O2 | · | -4[16.7 µM] | · | -6 | · | ·
CCc1noc(C)c1C(=O)N1CCN(S(=O)(=O)c2ccc(Cl)cc2)CC1 | -18 | 6 | -14 | 1 | 18 | 0
CC[C@]12c3[nH]c4cc(CCC(=O)N(C)C)ccc4c3CCN1C(=O)[C@@H](CC(=O)NCCCOC)C[C@@H]2C(=O)N1CCN(C(=O)C2CC2)CC1 | 9 | -3 | 32* | -7 | -9 | 0
Cc1cccc(C(=O)Oc2ccccc2/C=N/NC(=O)c2ccc(NC(=O)C(C)(C)C)cc2)c1 | 87* | 1 | -4 | -1 | -87 | -6
COc1ccc(S(=O)(=O)Nc2cc(C)cc(C)n2)c2ccccc12 | -8 | -31 | -6 | -5 | 8 | -2
Cc1nn(-c2ccccc2)c2c1C(c1ccc([N+](=O)[O-])cc1)N1C(=N2)C(=O)Nc2ccccc21 (stereo not drawn) | 2 | · | -5 | 2 | -2 | -12
O=C(Nc1ccccn1)Nc1ccccc1[N+](=O)[O-] | 6 | · | + | -4 | -6 | ·
Nc1c(N(CCC2=CCCCC2)C(=O)CCCOc2ccccc2)c(=O)[nH]c(=O)n1Cc1ccccc1 | 2 | · | 49* | -2 | -2 | -1
COc1ccc(CCNC(=O)c2ccc(-c3cccc([N+](=O)[O-])c3)o2)cc1OC | 72* | · | 1 | 6 | -72 | -1
CCC(=O)NC(=S)NNC(=O)c1ccc(OC)cc1 | -21 | -1 | -3 | 68* | 21 | -3
COc1ccccc1C#Cc1cnc2c(c1)C(=O)N([C@@H](C)CO)C[C@H](C)[C@@H](CN(C)C(=O)c1ccc3c(c1)OCO3)O2 | · | -21[16.7 µM] | · | -7 | · | ·
SMILES | SR-BI DiI inh | miR-122 sensor | CAL PDZ FP-1 | ARNT TACC3 PPI | SR-BI uptake up | CAL PDZ FP-2
O=C(NNC(=O)c1ccccn1)c1cccc([N+](=O)[O-])c1 | -6 | · | 3 | 67* | 6 | 0
COc1ccc(C)cc1NC(=O)CCCNC(=O)Cn1cnc2sc(C)c(C)c2c1=O | 78* | -3 | -5 | -6 | -78 | -2
CC1C/C(=N\NC(N)=S)c2cc(Cl)ccc2S1 (stereo not drawn) | 80* | -9 | · | 4 | -80 | 0
Cc1ccc(O)c(NC(=O)c2cccc(S(=O)(=O)N3CCCCC3)c2)c1 | 17 | 113* | -1 | 8 | -17 | -1
CCOc1ccccc1N=Nc1c(C)[nH]n(C(N)=S)c1=O | 56 | 1 | 37* | 9 | -56 | ·
Cc1nc2ccccn2c1C(=O)NNC(=S)Nc1ccc(Cl)cc1 | 10 | -3 | -3 | 4 | -10 | -1
C[C@H]1CN([C@@H](C)CO)C(=O)c2cc(-c3cccnc3)cnc2O[C@H]1CN(C)C(=O)C1CCC1 | · | -2[16.7 µM] | · | 1 | · | ·
CCN(C(=O)COC(=O)c1c2c(nc3ccccc13)CCC2)c1c(N)n(Cc2ccccc2)c(=O)[nH]c1=O | 48 | 2 | · | 2 | -48 | -2
CC1=NC(C)(C)Cc2cc(C)c(C)cc21 | -2 | · | 54* | -1 | 2 | 0
O=C(N/N=C/c1cc([N+](=O)[O-])ccc1O)C(O)(c1ccccc1)c1ccccc1 | 46 | 24 | 4 | 49* | -46 | 1
CC(=O)Nc1ccc(-n2cnnn2)cc1 | -8 | · | 2 | -3 | 8 | -1
CC(C)NC(=O)N(C)C[C@@H]1Oc2cc(-c3ccccc3F)ccc2S(=O)(=O)N([C@@H](C)CO)C[C@@H]1C | · | 2[16.7 µM] | · | -2 | · | ·
COc1ccc(-c2cn(CC[C@@H]3CC[C@H](NC(=O)NC(C)C)[C@@H](CO)O3)nn2)cc1 | · | · | · | -6 | · | ·
CCOc1cc(/C=N/Nc2nc(-c3cccc(S(=O)(=O)N4CCCC4)c3)cs2)ccc1O | 98* | · | -3 | 11 | -98 | 0
C[C@H](CO)N1C[C@H](C)[C@H](CN(C)Cc2ccc(C(F)(F)F)cc2)OCCCC[C@H](C)Oc2ccc(NC(=O)CCCN(C)C)cc2C1=O | · | -31[16.7 µM] | · | 5 | · | ·
